This passage reports inhibition, Ki and half-life results from ChEMBL document CHEMBL3217465, “Development of a phosphatase-resistant, L-tyrosine derived LPA1/LPA3 dual antagonist” (Medchemcomm, 2011).

Broadly, the pKi is −log10 of the Ki, conventionally taken in molar units. By Ki is commonly meant the equilibrium dissociation constant of an inhibitor or competing ligand from its target. The half-life is the time needed for the level to fall by half in the phase considered.

One data set concerns A-431. Put plainly: Antagonist activity at LPA receptor in human A431 cells assessed as inhibition of LPA-induced intracellular calcium mobilization at 10 uM by Fluo-3 AM-staining based FLIPR assay. Format: cell-based. The procedure, abridged:
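A431 human epithelial carcinoma cells, which express LPA1–3 receptor mRNAs, were tested with the test compound at a single concentration of 10 μM against a single concentration of 1-oleoyl LPA. The read-out was inhibition of LPA-induced intracellular calcium release.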
In general terms: Calcium flux is commonly read through the fluorescence of an indicator in the cells.

The target of data set [1] is Lysophosphatidic acid receptor 1 (Homo sapiens, UniProt Q92633). Put plainly: Competitive antagonist activity at human LPA1 receptor overexpressed in CHO cells assessed as inhibition of LPA-induced [35S]GTPgammaS binding by liquid scintillation counting. Format: functional, cell-based. The procedure, abridged:
(§1)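 GTP[γ-³⁵S] binding was measured in membrane fractions containing hLPA1 or hLPA3 from over-expressing CHO cells. LPA concentration-effect curves were run at increasing antagonist concentrations, and Schild analysis was derived from these curves.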

For data set [2], the target named is T1, Lysophosphatidic acid receptor 3 (Homo sapiens) (UniProt Q9UBY5).
T1 sequence (whole entry): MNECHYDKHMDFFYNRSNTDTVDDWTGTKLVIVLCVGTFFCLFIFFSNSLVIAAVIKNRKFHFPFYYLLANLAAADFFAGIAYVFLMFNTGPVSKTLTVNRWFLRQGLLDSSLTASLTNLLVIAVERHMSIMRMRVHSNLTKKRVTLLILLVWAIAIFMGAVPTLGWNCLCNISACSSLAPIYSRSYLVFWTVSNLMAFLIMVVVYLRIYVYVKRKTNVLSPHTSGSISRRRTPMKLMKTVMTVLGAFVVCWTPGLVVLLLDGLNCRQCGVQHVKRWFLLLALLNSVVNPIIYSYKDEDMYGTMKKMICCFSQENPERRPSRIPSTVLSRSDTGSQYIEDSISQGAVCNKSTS
Description: (§2) Competitive antagonist activity at N-terminal 3XHA-tagged human LPA3 receptor overexpressed in CHO cells assessed as inhibition of LPA-induced [35S]GTPgammaS binding by liquid scintillation counting. It is filed as functional, cell-based. In a few lines:
as §1
In general terms: GTPγS is a poorly hydrolysed GTP analogue; its binding reports G protein activation.

Data set [3] has as its target T2, Lysophosphatidic acid receptor 3 (Homo sapiens, UniProt Q9UBY5).
T2 sequence (Q9UBY5 whole entry): T1 sequence (whole entry)
The data set is described as §2. It is filed as functional, cell-based. The procedure, abridged:
as §1

Data set [4] deals with Lysophosphatidic acid receptor 1/lysophosphatidic acid receptor 3 (Rattus norvegicus, UniProt Q8K5E0+P61794). Description: Antagonist activity at LPAR1/LPAR3 in rat glioma C62B cells assessed as inhibition of LPA-induced reduction in isoproterenol-stimulated [3H]cAMP accumulation by liquid scintillation counting. Format: functional, cell-based. In a few lines: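 C62B cells were grown to confluence and labelled with [³H]adenine for 1 h to label ATP pools. They were then stimulated for 2 min with isoproterenol (10 μM), with or without 18:1 LPA (100 nM), and with or without antagonist. Antagonist was given at increasing concentrations to obtain dose-response curves of the block of LPA inhibition of cAMP accumulation.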

Data set [5] has as its target T3, Lysophosphatidic acid receptor 3 (Rattus norvegicus) (UniProt Q8K5E0).
T3 sequence (whole entry): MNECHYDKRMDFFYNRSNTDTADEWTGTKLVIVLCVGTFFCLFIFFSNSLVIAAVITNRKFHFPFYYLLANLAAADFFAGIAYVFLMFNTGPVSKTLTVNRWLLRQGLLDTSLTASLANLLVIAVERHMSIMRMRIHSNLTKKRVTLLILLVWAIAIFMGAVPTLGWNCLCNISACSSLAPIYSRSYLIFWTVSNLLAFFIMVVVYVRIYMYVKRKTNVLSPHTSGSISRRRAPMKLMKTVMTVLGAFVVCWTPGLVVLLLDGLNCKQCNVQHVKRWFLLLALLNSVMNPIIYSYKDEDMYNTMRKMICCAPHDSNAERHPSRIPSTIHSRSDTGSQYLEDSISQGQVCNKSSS
Description: Antagonist activity at LPAR3 in rat glioma C62B cells assessed as inhibition of LPA3 agonist-induced reduction in isoproterenol-stimulated [3H]cAMP accumulation by liquid scintillation counting. It is filed as functional, cell-based. On the technique in general: Cyclic AMP is a second messenger, typically raised through Gs and lowered through Gi signalling.

Data set [6] is described as follows: Half life in Wistar rat at 20 mg/kg, iv by LC-MS/MS analysis. Format: ADME, organism-based. Set-up: dose 20 mg/kg, route intravenous. As to conditions: in vivo.
The target in data set [7] is Lysophosphatidic acid receptor 2 (Homo sapiens) (UniProt Q9HBW0). Description: Antagonist activity at LPAR2 receptor (unknown origin) assessed as inhibition of LPA-induced [35S]GTPgammaS binding by liquid scintillation counting. Format: functional.

Each structure is given as a SMILES string. pKi: −log10 of the molar value. Activity calls are given as the source filed them.

Sequence of Lysophosphatidic acid receptor 1 (Q92633 whole entry): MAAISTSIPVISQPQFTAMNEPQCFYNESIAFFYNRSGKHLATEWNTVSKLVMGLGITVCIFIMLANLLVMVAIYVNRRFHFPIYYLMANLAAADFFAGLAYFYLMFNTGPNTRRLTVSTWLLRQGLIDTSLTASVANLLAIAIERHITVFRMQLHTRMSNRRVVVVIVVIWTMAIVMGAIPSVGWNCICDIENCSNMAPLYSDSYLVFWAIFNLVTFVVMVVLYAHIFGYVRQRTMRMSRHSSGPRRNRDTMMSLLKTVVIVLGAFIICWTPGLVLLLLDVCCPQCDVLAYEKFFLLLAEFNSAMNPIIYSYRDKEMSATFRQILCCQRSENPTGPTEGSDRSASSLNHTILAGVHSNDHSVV
Sequence of Lysophosphatidic acid receptor 2 (Homo sapiens) (Q9HBW0 whole entry): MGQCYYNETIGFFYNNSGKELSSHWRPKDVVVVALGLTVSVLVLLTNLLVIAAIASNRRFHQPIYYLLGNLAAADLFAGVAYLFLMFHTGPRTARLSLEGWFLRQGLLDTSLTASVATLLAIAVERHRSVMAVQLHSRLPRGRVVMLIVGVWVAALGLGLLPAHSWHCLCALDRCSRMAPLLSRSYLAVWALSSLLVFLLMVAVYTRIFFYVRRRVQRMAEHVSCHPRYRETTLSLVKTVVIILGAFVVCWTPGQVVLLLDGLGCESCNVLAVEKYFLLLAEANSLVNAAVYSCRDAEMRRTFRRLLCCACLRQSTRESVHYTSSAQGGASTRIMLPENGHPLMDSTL

For the compound `CCCCCCCCCCCCCCCC(=O)N[C@@H](/C=C/P(=O)(O)O)Cc1ccc(OCc2cc(OCC(F)(F)F)ccn2)cc1`, the inhibition entry in the data set on A-431 was “Active”. Moreover, the negative-log Ki (pKi) in data set [1] is 6.84; in data set [3], 6.29. Further, the inhibition entry in data set [1], in data set [2] and in data set [5] was “Dose-dependent effect” in each case. Besides, the Ki in data set [4] was 11 nM. In data set [6], this compound registered a half-life of 1.5 h. For the same compound, the inhibition entry in data set [7] is “inactive”.

For `CCCCCCCCCCCCCCCCCC(=O)N[C@@H](COP(=O)(O)O)Cc1ccc(OCc2cc(OCC(F)(F)F)ccn2)cc1`, the negative logarithm of the Ki (pKi) in data set [1] is 7.08; in data set [3] it was 7.32.

On to `Cc1noc(-c2ccc(CSCCC(=O)O)cc2)c1NC(=O)OC(C)c1ccccc1Cl` (stereo not given), for which the inhibition result in data set [1] and in data set [2] was “Active” each time.

In the case of `CCCCCCCCCCCCCCCC(=O)N[C@@H](/C=C(\F)P(=O)(O)O)Cc1ccc(OCc2cc(OCC(F)(F)F)ccn2)cc1`, in the data set with A-431, the inhibition entry is “Active”.

As to `CCCCCCCCCCCCCCCC(=O)N[C@H](Cc1ccc(OCc2cc(OCC(F)(F)F)ccn2)cc1)CC(F)P(=O)(O)O` (stereo not given in full), in the data set on A-431, the inhibition entry is “Active”.
